Assay results gathered from unrelated publications.

SMILES	cell line	assay	conditions	measurement	result
CCCCCCc1ccc(O)cc1O	human PBMC	cell migration	10 µM	inhibition	57%
O=C(Oc1ccc(Br)cc1)[c-]1cccc1.[Fe+2].c1cc[cH-]c1	MCF-10A	cell growth or viability, MTT	72 h	IC50	353 µM
N[C@@H](Cc1ccc(N(CCCl)CCCl)cc1)C(=O)O	MCF-10A	cell growth or viability, CCK-8	48 h	IC50	> 50 µM
NS(=O)(=O)c1cc(C(=O)O)c(NCc2ccco2)cc1Cl	human PBMC	cell migration, inhibitor	–	IC50	~1 µM
O=C(O)C(Cl)Cl	HCT-15	cell growth or viability, MTT	72 h	IC50	> 50 µM
O=C(O)c1ccccc1NCc1ccco1	human PBMC	cell migration	10 µM	inhibition	82%
Cc1cc(C)c(N2CCN(c3c(C)cc(C)cc3C)C2=[Se])c(C)c1	HCT-15	cell growth or viability, MTT	72 h	IC50	10.2 µM
CCCCCCCCCCCCCCCC[N+](C)(C)C	MDCK	cell growth or viability, MTT	–	IC50	9 µM
CN1CCCN=C1/C=C/c1cccs1	human PBMC	cell migration	10 µM	inhibition	76%
[Se]=c1n(C2CCCCC2)ccn1C1CCCCC1	HCT-15	cell growth or viability, MTT	72 h	IC50	14.2 µM
O=C(Oc1ccc(-n2cccc2)cc1)[c-]1cccc1.[Fe+2].c1cc[cH-]c1	MCF-10A	cell growth or viability, MTT	72 h	IC50	1.8 µM
COc1cc2c3c(n(CCCNCCO)c(=O)c2cc1OC)-c1cc2c(cc1C3=O)OCO2	HOP-62	cell growth or viability	–	GI50	0.02 µM
O=C(c1cc(Cl)c(Cl)[nH]1)c1c(O)cccc1O	MDCK	cell growth or viability, MTT	72 h	IC50	1.3 µg/mL
Cn1cncc1[C@@](N)(c1ccc(Cl)cc1)c1ccc2c(c1)c(-c1cccc(Cl)c1)cc(=O)n2C	CAL-27	cell growth or viability	72 h	IC50	9.78 µM
O=C(O)c1cc(S(=O)(=O)NCc2ccco2)c(Cl)cc1N1CCCCC1	human PBMC	cell migration	10 µM	inhibition	42%
O=C(O)CCCc1ccc(N(CCCl)CCCl)cc1	MCF-10A	cell growth or viability, CCK-8	48 h	IC50	> 50 µM
